# From ChEMBL document CHEMBL3421533, “The Discovery of Orally Bioavailable Tyrosine Threonine Kinase (TTK) Inhibitors: 3-(4-(heterocyclyl)phenyl)-1H-indazole-5-carboxamides as Anticancer Agents” (J Med Chem, 2015)
# Key:
# [1] = molecular target: Aurora kinase B/Inner centromere protein (Homo sapiens, UniProt Q96GD4); experiment: Inhibition of AURKB/INCENP (unknown origin) preincubated for 15 mins prior to ATP addition by FRET-based homogenous assay; assay type: protein-complex assay
# In short: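 The enzyme was AURKB/INCENP in a FRET-based homogeneous assay run to kit specifications, with ATP at 128 μM. […] Each IC50 came from a single determination, reported with its standard fitting error.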
# [2] = molecular target: T1, Dual specificity protein kinase TTK (Homo sapiens, UniProt P33981); experiment: Inhibition of amino terminal GST-fused full length human TTK using His6-SUMO-TTK-N as substrate preincubated for 15 mins prior to ATP addition by indirect ELISA detection system
# T1 sequence (P33981 whole entry): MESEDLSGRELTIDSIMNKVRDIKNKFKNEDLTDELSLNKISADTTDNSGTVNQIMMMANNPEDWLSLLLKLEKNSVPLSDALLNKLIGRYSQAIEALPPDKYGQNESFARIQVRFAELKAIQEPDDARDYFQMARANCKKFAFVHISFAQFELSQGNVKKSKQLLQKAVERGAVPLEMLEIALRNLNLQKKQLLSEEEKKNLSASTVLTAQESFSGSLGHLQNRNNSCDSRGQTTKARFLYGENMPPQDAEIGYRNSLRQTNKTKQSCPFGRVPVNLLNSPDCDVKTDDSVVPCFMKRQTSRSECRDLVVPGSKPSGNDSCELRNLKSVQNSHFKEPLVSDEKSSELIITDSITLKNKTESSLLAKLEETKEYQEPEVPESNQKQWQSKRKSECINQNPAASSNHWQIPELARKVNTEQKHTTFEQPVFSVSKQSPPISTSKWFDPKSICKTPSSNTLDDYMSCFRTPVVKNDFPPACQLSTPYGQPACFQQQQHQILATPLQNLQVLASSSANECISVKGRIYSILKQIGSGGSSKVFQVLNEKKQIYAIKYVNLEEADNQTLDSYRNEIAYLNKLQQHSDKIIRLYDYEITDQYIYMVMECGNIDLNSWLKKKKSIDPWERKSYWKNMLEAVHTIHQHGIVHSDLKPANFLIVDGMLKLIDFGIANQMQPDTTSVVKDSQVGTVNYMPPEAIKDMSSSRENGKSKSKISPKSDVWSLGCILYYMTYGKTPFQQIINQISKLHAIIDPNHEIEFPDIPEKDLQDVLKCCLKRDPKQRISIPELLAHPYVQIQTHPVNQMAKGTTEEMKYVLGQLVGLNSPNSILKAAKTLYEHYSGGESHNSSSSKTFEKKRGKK
# [3] = Cytotoxicity against human HCT116 cells after 5 days by sulforhodamine B assay; assay type: functional, HCT-116; details: Homo sapiens, HCT-116, 120 h
# In short: (§1)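 Cancer lines were seeded at 800–6000 cells per well according to growth rate, 24 h before compound overlay. After culture, cells were fixed in situ and stained with sulforhodamine B. GI50 values were derived by curve fitting.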
# MDA-MB-468 = experiment: Cytotoxicity against human MDA-MB-468 cells after 5 days by sulforhodamine B assay; assay type: functional; details: Homo sapiens, MDA-MB-468, 120 h; in short: as §1
# [4] = Cytotoxicity against human OVCAR3 cells after 5 days by sulforhodamine B assay; assay type: functional, OVCAR-3; details: Homo sapiens, OVCAR-3, 120 h
# [5] = Half life in rat liver microsomes at 1 uM by LC-MS analysis; assay type: ADME; details: liver microsomes
# [6] = Half life in mouse liver microsomes at 1 uM by LC-MS analysis; assay type: ADME; details: liver microsomes
# Cytochrome P450 3A4 = Cytochrome P450 3A4 (Homo sapiens, UniProt P08684); experiment: Inhibition of human CYP3A4 using BFC as substrate preincubated for 10 mins followed by enzyme/substrate addition measured after 30 mins by fluorescence assay; assay type: ADME
# Sequence of Cytochrome P450 3A4 (P08684 whole entry, the tested form may be a part): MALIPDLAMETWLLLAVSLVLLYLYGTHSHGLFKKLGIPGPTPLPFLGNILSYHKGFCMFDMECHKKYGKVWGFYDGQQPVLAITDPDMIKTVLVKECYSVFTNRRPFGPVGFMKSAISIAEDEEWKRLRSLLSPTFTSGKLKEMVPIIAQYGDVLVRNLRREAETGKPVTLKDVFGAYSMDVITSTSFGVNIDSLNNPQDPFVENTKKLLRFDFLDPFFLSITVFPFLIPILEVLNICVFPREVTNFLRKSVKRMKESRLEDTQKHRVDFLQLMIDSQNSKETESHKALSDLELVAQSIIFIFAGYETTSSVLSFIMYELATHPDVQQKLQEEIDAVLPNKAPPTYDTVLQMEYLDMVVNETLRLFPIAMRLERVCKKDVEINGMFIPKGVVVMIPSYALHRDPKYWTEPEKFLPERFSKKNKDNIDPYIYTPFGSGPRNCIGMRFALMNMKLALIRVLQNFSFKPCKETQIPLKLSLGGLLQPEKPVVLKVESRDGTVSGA
# Homo sapiens = species: Homo sapiens; experiment: Selectivity ratio of IC50 for AURKB/INCENP (unknown origin) to IC50 for amino terminal GST-fused full length human TTK
# [7] = AUCinfinity in athymic CD1 nude mouse at 10 mg/kg, po by LC-MS/MS analysis; assay type: ADME, organism-based, Plasma; design: time infinity, dose 10 mg/kg, route oral; details: athymic CD1 nude, plasma
# [8] = Cmax in athymic CD1 nude mouse at 10 mg/kg, po by LC-MS/MS analysis; assay type: ADME, organism-based; design: dose 10 mg/kg, route oral; details: athymic CD1 nude, in vivo
# Sequence of Aurora kinase B/Inner centromere protein (Q96GD4 whole entry): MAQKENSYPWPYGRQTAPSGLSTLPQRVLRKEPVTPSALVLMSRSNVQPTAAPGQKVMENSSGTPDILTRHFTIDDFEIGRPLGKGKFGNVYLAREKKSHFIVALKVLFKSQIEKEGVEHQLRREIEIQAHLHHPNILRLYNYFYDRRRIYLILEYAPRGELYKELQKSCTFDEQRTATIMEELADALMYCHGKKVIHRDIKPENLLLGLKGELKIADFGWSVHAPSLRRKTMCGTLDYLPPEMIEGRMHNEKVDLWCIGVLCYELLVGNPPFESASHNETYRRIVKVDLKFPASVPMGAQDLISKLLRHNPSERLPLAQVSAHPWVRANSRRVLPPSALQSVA
# Sequence of Aurora kinase B/Inner centromere protein (Q9NQS7 whole entry, further chain): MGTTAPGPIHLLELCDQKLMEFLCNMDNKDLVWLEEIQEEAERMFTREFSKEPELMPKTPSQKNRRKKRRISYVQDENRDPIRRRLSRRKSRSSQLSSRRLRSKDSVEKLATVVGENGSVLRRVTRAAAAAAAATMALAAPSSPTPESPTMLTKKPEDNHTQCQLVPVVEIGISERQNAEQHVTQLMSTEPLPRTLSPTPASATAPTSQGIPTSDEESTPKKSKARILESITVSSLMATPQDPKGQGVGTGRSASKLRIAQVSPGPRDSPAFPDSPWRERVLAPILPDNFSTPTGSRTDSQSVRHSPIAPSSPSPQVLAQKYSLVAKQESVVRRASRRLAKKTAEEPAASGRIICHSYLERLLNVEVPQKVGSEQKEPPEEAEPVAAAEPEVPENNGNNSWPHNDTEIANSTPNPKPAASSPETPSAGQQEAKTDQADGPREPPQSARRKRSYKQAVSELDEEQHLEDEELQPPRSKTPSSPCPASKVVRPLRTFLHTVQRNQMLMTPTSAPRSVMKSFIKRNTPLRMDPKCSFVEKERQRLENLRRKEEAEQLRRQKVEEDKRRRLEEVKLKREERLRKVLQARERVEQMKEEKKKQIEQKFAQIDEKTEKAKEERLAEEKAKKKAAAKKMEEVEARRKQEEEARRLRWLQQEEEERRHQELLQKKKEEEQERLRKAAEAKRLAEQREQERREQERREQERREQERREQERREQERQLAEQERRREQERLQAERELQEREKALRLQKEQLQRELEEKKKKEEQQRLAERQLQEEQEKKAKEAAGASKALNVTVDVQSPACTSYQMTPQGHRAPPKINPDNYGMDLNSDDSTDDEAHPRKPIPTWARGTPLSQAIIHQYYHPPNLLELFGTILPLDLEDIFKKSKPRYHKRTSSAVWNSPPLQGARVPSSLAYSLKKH
SMILES,IC50 [1] [nM],IC50 [2] [nM],GI50 [3] [nM],GI50 (MDA-MB-468) [nM],GI50 [4] [nM],half-life at 1 µM [5] [min],half-life at 1 µM [6] [min],IC50 (Cytochrome P450 3A4) [nM],Ratio IC50 (Homo sapiens),AUC(0-inf) [7] [ng·h/mL],Cmax [8] [ng/mL]
NS(=O)(=O)c1cccc(-c2n[nH]c3ccc(C(=O)NC(c4ccccc4)C4CC4)cc23)c1 (stereo not drawn),5000,,,,,,,,,,
CC[C@@H](NC(=O)c1ccc2[nH]nc(-c3ccc(OC4CCN(C)CC4)cc3)c2c1)c1ccccc1Cl,38,,,,,,,,,,
O=C(NCC1(N2CCOCC2)CCCCC1)c1ccc2[nH]nc(-c3ccc(N4CCC(O)CC4)cc3)c2c1,,230,48,210,,,,,,,
O=C(NCC1(N2CCOCC2)CCCCC1)c1ccc2[nH]nc(-c3ccc(N4CC5CCC(C4)O5)cc3)c2c1,,18,150,650,690,,,,,,
O=C(NCC1(N2CCOCC2)CCCCC1)c1ccc2[nH]nc(-c3ccc(N4C5CCC4COC5)cc3)c2c1,800,1.1,1,25,17,9.6,2.7,,,,
O=C(N[C@H](c1ccccc1F)C1CC1)c1ccc2[nH]nc(-c3ccc(N4C5CCC4COC5)cc3)c2c1,470,,,,,,,,,,
O=C(N[C@@H](c1ccccc1F)C1CC1)c1ccc2[nH]nc(-c3ccc(N4C5CCC4COC5)cc3)c2c1,980,,,,,,,240,,,
CC(C)[C@H](NC(=O)c1ccc2[nH]nc(-c3ccc(N4C5CCC4COC5)cc3)c2c1)c1ccccc1Cl,1900,,,,,,,60,,,
O=C(N[C@H](c1ccccn1)C1CC1)c1ccc2[nH]nc(-c3ccc(N4C5CCC4COC5)cc3)c2c1,360,1.4,2,15,18,> 60,> 60,,,,
O=C(N[C@@H](c1ccccn1)C1CCCC1)c1ccc2[nH]nc(-c3ccc(N4C5CCC4COC5)cc3)c2c1,1400,,,,,,,360,,,
O=C(N[C@H](c1ccccn1)C1CCCC1)c1ccc2[nH]nc(-c3ccc(N4C5CCCC4COC5)cc3)c2c1,2800,8.3,25,180,200,,50,,,,
CC(C)[C@H](NC(=O)c1ccc2[nH]nc(-c3ccc(N4[C@H]5CC[C@H]4CC(O)C5)cc3)c2c1)c1ccccc1Cl (stereo partly drawn),> 6300,6,9,21,7,> 60,34,,> 100,620,330
O=C(N[C@H](c1ccccc1)C1CC1)c1ccc2[nH]nc(-c3ccc(N4[C@H]5CC[C@H]4CC(O)C5)cc3)c2c1 (stereo partly drawn),1100,2.8,22,70,120,35,47,,> 100,670,480
O=C(N[C@@H](c1ccccn1)C1CCCC1)c1ccc2[nH]nc(-c3ccc(N4[C@H]5CC[C@H]4CC(O)C5)cc3)c2c1 (stereo partly drawn),1800,4.1,15,30,90,22,> 60,230,> 100,,
O=C(N[C@@H](c1ncccn1)C1CCCC1)c1ccc2[nH]nc(-c3ccc(N4[C@H]5CC[C@H]4CC(O)C5)cc3)c2c1 (stereo partly drawn),850,3.9,20,150,160,,> 60,,,,
CC(C)C[C@H](NC(=O)c1ccc2[nH]nc(-c3ccc(N4[C@H]5CC[C@H]4CC(O)C5)cc3)c2c1)c1ccccn1 (stereo partly drawn),1500,1.7,2,17,140,48,> 60,,,,
